Activity calls are given as the source filed them. The calls are words filed in the database; no cut-off is given here.
What was measured:
SW-620 [1] = experiment: Cell cycle arrest in human SW620 cells assessed as accumulation at S phase at 2 uM after 48 hrs using propidium iodide staining by flow cytometry (reference value: 43.1 +/- 1%); type: functional
HCT-116 [2] = experiment: Cell cycle arrest in human HCT116 cells assessed as accumulation at G2/M phase at 5 uM after 48 hrs using propidium iodide staining by flow cytometry (reference value: 7.1 +/- 0.3%); type: functional
SW-620 [3] = experiment: Cell cycle arrest in human SW620 cells assessed as accumulation at G0/G1 phase at 5 uM after 48 hrs using propidium iodide staining by flow cytometry (reference value: 47.8 +/- 1.2%); type: functional
HCT-116 [4] = experiment: Induction of apoptosis in human HCT116 cells assessed as increase of expression of cleaved caspase-9 and caspase-3 after 24 hrs by immunoblotting; type: functional, cell-based
How it was run: (§1)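 HCT-116 or SW-620 cells treated with 0–10 μM for 24 h, lysed, and run on 15% SDS-PAGE immunoblots. Probed for Bcl-2 (1:1000), Bax (1:500), caspase-9/-3 and their cleaved forms (1:1000), and β-actin (1:1000). Bands quantified by densitometry; means ± SD of three experiments in duplicate.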

SW-620 [5] = experiment: Decrease of cyclin A expression in human SW620 cells after 24 hrs by immunoblotting; type: functional, cell-based
How it was run: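 HCT-116 or SW-620 cells exposed to 0–10 μM for 24 h. Cells lysed in Tris/NaCl/EDTA/1% Triton X-100 buffer with protease and phosphatase inhibitors at 4 °C, protein measured by BCA. Lysates run on 10–12.5% SDS-PAGE and immunoblotted, ECL detection. Cdk2, cyclin A and cyclin E antibodies used at 1:500; β-actin as loading control.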

HCT-116 [6] = experiment: Cell cycle arrest in human HCT116 cells assessed as accumulation at G2/M phase at 10 uM after 48 hrs using propidium iodide staining by flow cytometry (reference value: 7.1 +/- 0.3%); type: functional
SW-620 [7] = experiment: Cell cycle arrest in human SW620 cells assessed as accumulation at S phase at 1 uM after 48 hrs using propidium iodide staining by flow cytometry (reference value: 43.1 +/- 1%); type: functional
SW-620 [8] = experiment: Cell cycle arrest in human SW620 cells assessed as accumulation at S phase after 48 hrs using propidium iodide staining by flow cytometry; type: functional, cell-based
HCT-116 [9] = experiment: Cell cycle arrest in human HCT116 cells assessed as accumulation at S phase at 1 uM after 48 hrs using propidium iodide staining by flow cytometry (reference value: 36.3 +/- 1.7%); type: functional
HCT-116 [10] = experiment: Cell cycle arrest in human HCT116 cells assessed as accumulation at G0/G1 phase at 10 uM after 48 hrs using propidium iodide staining by flow cytometry (reference value: 56.7 +/- 1.9%); type: functional
HCT-116 [11] = experiment: Induction of apoptosis in human HCT116 cells expressing p21 siRNA assessed as change in cell morphology at 10 uM after 24 hrs by phase-contrast microscopic analysis; type: functional, cell-based
How it was run: (§2)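 Cells plated at 5 × 10^4 per well and transfected with 100 nM scrambled or p21 siRNA in OPTI-MEM for 4 h. Complete RPMI medium was added and cells grown a further 24 h, then exposed to 10 μM for 24 h. Viability measured by direct count after trypan blue staining. Morphology viewed by phase-contrast at 200×. Means ± SD, three experiments in triplicate.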

HCT-116 [12] = experiment: Cell cycle arrest in human HCT116 cells assessed as accumulation at G0/G1 phase at 5 uM after 48 hrs using propidium iodide staining by flow cytometry (reference value: 56.7 +/- 1.9%); type: functional
HCT-116 [13] = experiment: Antitumor activity against human HCT116 cells xenografted in BALB/c-nude mouse assessed as reduction of tumor weight at 100 mg/kg, po administered every other day from day 2 to 21 (reference value: 469 mg); type: functional
How it was run: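 Male BALB/c-nude mice; 2 × 10^6 tumour cells in 0.2 mL PBS injected intradermally into the flank on day 0, n = 10 per group. Oral dosing every other day for 3 weeks, starting 2 days after inoculation. Caliper tumour volume = (width)2 × length/2, measured periodically. Tumours excised and weighed at day 21. Means ± SE.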

SW-620 [14] = experiment: Cell cycle arrest in human SW620 cells assessed as accumulation at G0/G1 phase at 10 uM after 48 hrs using propidium iodide staining by flow cytometry (reference value: 47.8 +/- 1.2%); type: functional
SW-620 [15] = experiment: Cytotoxicity against human SW620 cells assessed as cell death at 2 uM after 48 hrs; type: functional, cell-based
How it was run: (§3)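 Cells seeded at 10^5 per well in RPMI 1640/10% FBS at 37 °C. Subconfluent cells exposed to 0, 0.1, 0.5, 1, 2, 5 or 10 μM for 48 h, or to 10 μM for 24, 48 and 72 h; ethanol vehicle, at most 0.01% v/v final. Cells trypsinized and counted by hemocytometer. Viability as % of control, means ± SD, three experiments in triplicate.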

HCT-116 [16] = experiment: Cytotoxicity against human HCT116 cells assessed as cell viability at 0.1 to 2 uM after 24 to 72 hrs; type: functional, cell-based; how it was run: as §3
SW-620 [17] = experiment: Induction of apoptosis in human SW620 cells assessed as increase of expression of cleaved caspase-9 and caspase-3 after 24 hrs by immunoblotting; type: functional, cell-based; how it was run: as §1
SW-620 [18] = experiment: Induction of apoptosis in human SW620 cells expressing p21 siRNA assessed as change in cell morphology at 10 uM after 24 hrs by phase-contrast microscopic analysis; type: functional, cell-based; how it was run: as §2
HCT-116 [19] = experiment: Cell cycle arrest in human HCT116 cells assessed as accumulation at G0/G1 phase at 1 uM after 48 hrs using propidium iodide staining by flow cytometry (reference value: 56.7 +/- 1.9%); type: functional
SW-620 [20] = experiment: Cytotoxicity against human SW620 cells after 24 to 72 hrs; type: functional, cell-based; how it was run: as §3
SW-620 [21] = experiment: Cell cycle arrest in human SW620 cells assessed as accumulation at G2/M phase at 0.5 uM after 48 hrs using propidium iodide staining by flow cytometry (reference value: 9.1 +/- 0.3%); type: functional
SW-620 [22] = experiment: Cell cycle arrest in human SW620 cells assessed as accumulation at G2/M phase at 2 uM after 48 hrs using propidium iodide staining by flow cytometry (reference value: 9.1 +/- 0.3%); type: functional

`CC(C)c1cccc(=O)c(O)c1` [HINOKITIOL] gave an Activity (SW-620 [1]) of 52.4%, an Activity (HCT-116 [2]) of 11.9% and an Activity (SW-620 [3]) of 40.8%. The Activity (HCT-116 [4]) was “Dose-dependent effect”, the Activity (SW-620 [5]) was “Dose-dependent effect” and the Activity (HCT-116 [6]) was 7.4%. The Activity (SW-620 [7]) was 47.7%, the Activity (SW-620 [8]) was “Dose-dependent effect” and the Activity (HCT-116 [9]) was 37.2%. For the same compound, the Activity (HCT-116 [10]) was 38.8%, the Activity (HCT-116 [11]) was “inactive” and the Activity (HCT-116 [12]) was 44.6%. The Activity (HCT-116 [13]) was 245 mg, the Activity (SW-620 [14]) was 11.5% and the Activity (SW-620 [15]) was “Active”. For the same compound, the Activity (HCT-116 [16]) was “Active”, the Activity (SW-620 [17]) was “Dose-dependent effect” and the Activity (SW-620 [18]) was “inactive”. The Activity (HCT-116 [19]) was 55.1%, the IC50 (SW-620 [20]) was 4.4 µM and the “growth inhibition (GI)” value (SW-620 [20]) was “Dose-dependent effect”. For the same compound, the Activity (SW-620 [21]) was 8.4% and the Activity (SW-620 [22]) was 4.5%.

From ChEMBL document CHEMBL3091462 (J Nat Prod, 2013)
